Reference: ChEMBL document CHEMBL3612047, “Synthesis, antiproliferative activity and possible mechanism of action of novel 2-acetamidobenzamides bearing the 2-phenoxy functionality” (Bioorg Med Chem, 2015)
Active and inactive are the calls of the source. The calls are words filed in the database; no cut-off is given here.

What was measured:
[1] = system: A549; test: Growth inhibition of human A549/ATCC cells by NCI standard protocol based method; format: functional
Procedure, shortened: (§1)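 NCI full 60-cell-line panel, 5-dose assay to the NCI standard protocol. GI₅₀ is the molar concentration inhibiting 50% net cell growth. Mean graph midpoint is averaged over all lines; where the effect is not reached, the highest tested concentration is used.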

[2] = system: M14; test: Growth inhibition of human M14 cells by NCI standard protocol based method; format: functional; procedure, shortened: as §1
[3] = system: T47D; test: Growth inhibition of human T47D cells by NCI standard protocol based method; format: functional
Procedure, shortened: (§2)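 NCI 60-cell-line screen, standard NCI protocol. Single high dose of 10⁻⁵ M first, then a 5-dose assay across the full panel. Reported as GI₅₀, TGI and LC₅₀, the molar concentrations giving 50% net growth inhibition, total growth inhibition and 50% net cell death. Where an effect was not reached, the highest tested concentration was used.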

[4] = Cytotoxicity against human HuDe cells incubated for 72 hrs by MTT assay; format: cell-based
Procedure, shortened: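 HuDe primary culture from human epidermis, seeded at 2 × 10⁴ cells/mL. Test drugs at different concentrations, or 0.1% DMSO, added 24 h after seeding, with 72 h exposure. MTT (5 mg/mL in PBS) then applied for 3 h at 37 °C. Formazan solubilized with isopropanol/triton X-100/HCl and read at 570 nm with 690 nm blank.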

[5] = biological target: Tubulin (Homo sapiens) (UniProt P68371+Q9H4B7+P0DPH7+P68366+Q13509+Q71U36+P04350+Q3ZCM7+P07437+P68363+Q9BQE3+Q6PEY2+Q13885+Q9BVA1+Q9BUF5); test: Inhibition of tubulin (unknown origin) assembly; format: protein-complex assay
[6] = system: K562; test: Growth inhibition of human K562 cells at 10 uM incubated for 24 hrs by trypan blue dye exclusion assay; format: functional; settings: K562, 24 h, read-out: GI
Procedure, shortened: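 K562 cells in medium with 5% FBS at 37 °C, 5% CO₂. About 2 × 10⁵ cells/mL cultured 24 h, then compound added at 10 μM. After 24 h exposure, cells counted by hemocytometer and viability scored by trypan blue exclusion, reported as percent growth inhibition.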

[7] = system: SK-MEL-2; test: Growth inhibition of human SK-MEL-2 cells by NCI standard protocol based method; format: functional; procedure, shortened: as §1
[8] = Growth inhibition of human SF295 cells by NCI standard protocol based method; format: functional; settings: SF-295; procedure, shortened: as §1
[9] = system: NCI-H23; test: Growth inhibition of human NCI-H23 cells by NCI standard protocol based method; format: functional; procedure, shortened: as §1
[10] = system: MDA-MB-435; test: Growth inhibition of human MDA-MB-435 cells by NCI standard protocol based method; format: functional; procedure, shortened: as §1
[11] = system: NCI-H322M; test: Growth inhibition of human NCI-H322M cells by NCI standard protocol based method; format: functional; procedure, shortened: as §1
[12] = system: OVCAR-3; test: Growth inhibition of human OVCAR3 cells by NCI standard protocol based method; format: functional; procedure, shortened: as §1
[13] = system: NCI-H226; test: Growth inhibition of human NCI-H226 cells by NCI standard protocol based method; format: functional; procedure, shortened: as §1
[14] = Growth inhibition of human SF539 cells by NCI standard protocol based method; format: functional; settings: SF-539; procedure, shortened: as §1
[15] = system: PC-3; test: Growth inhibition of human PC3 cells by NCI standard protocol based method; format: functional; procedure, shortened: as §1
[16] = system: HCT-15; test: Growth inhibition of human HCT15 cells by NCI standard protocol based method; format: functional; procedure, shortened: as §1
[17] = system: U-251; test: Growth inhibition of human U251 cells by NCI standard protocol based method; format: functional; procedure, shortened: as §2
[18] = system: NCI/ADR-RES; test: Growth inhibition of human NCI/ADR-RES cells by NCI standard protocol based method; format: functional; procedure, shortened: as §1
[19] = system: NCI-H460; test: Growth inhibition of human NCI-H460 cells by NCI standard protocol based method; format: functional; procedure, shortened: as §1
[20] = system: MCF7; test: Growth inhibition of human MCF7 cells by NCI standard protocol based method; format: functional; procedure, shortened: as §1
[21] = system: SN12C; test: Growth inhibition of human SN12C cells by NCI standard protocol based method; format: functional; procedure, shortened: as §2
[22] = system: KM12; test: Growth inhibition of human KM12 cells by NCI standard protocol based method; format: functional; procedure, shortened: as §1
[23] = system: SNB-19; test: Growth inhibition of human SNB19 cells by NCI standard protocol based method; format: functional; procedure, shortened: as §2
[24] = system: ACHN; test: Growth inhibition of human ACHN cells by NCI standard protocol based method; format: functional; procedure, shortened: as §1
[25] = system: SW-620; test: Growth inhibition of human SW620 cells by NCI standard protocol based method; format: functional; procedure, shortened: as §2
[26] = system: NCI-H522; test: Growth inhibition of human NCI-H522 cells by NCI standard protocol based method; format: functional; procedure, shortened: as §1
[27] = system: SK-MEL-28; test: Growth inhibition of human SK-MEL-28 cells by NCI standard protocol based method; format: functional; procedure, shortened: as §1
[28] = Growth inhibition of human Hs578T cells by NCI standard protocol based method; format: functional; settings: Hs-578T; procedure, shortened: as §1
[29] = system: SK-MEL-5; test: Growth inhibition of human SK-MEL-5 cells by NCI standard protocol based method; format: functional; procedure, shortened: as §1
[30] = system: K562; test: Selectivity index, ratio of IC50 for human HuDe cells to IC50 human K562 cells
Procedure, shortened: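 Index taken as the ratio of HuDe to K562 IC₅₀. For K562: about 2 × 10⁵ cells/mL, compounds added at graded concentrations, viable count by trypan blue exclusion with a hemocytometer after 24 h. For HuDe primary epidermal cells: 2 × 10⁴ cells/mL, drugs or 0.1% DMSO added 24 h after seeding, MTT read at 570 nm (690 nm blank) after 72 h.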

[31] = system: OVCAR-5; test: Growth inhibition of human OVCAR5 cells by NCI standard protocol based method; format: functional; procedure, shortened: as §1
[32] = Growth inhibition of human COLO205 cells by NCI standard protocol based method; format: functional; settings: COLO 205; procedure, shortened: as §1
[33] = Growth inhibition of human MOLT4 cells by NCI standard protocol based method; format: functional; settings: MOLT-4; procedure, shortened: as §1
[34] = system: SNB-75; test: Growth inhibition of human SNB75 cells by NCI standard protocol based method; format: functional; procedure, shortened: as §2
[35] = system: HCT-116; test: Growth inhibition of human HCT116 cells by NCI standard protocol based method; format: functional; procedure, shortened: as §1
[36] = Growth inhibition of human NCI60 cells assessed as cell growth level at 10 uM by NCI standard protocol based method; format: functional; parameters: scale not given: the % may be the effect or the level left
Procedure, shortened: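 NCI 60-cell-line screen (leukemia, lung, colon, melanoma, renal, ovarian, brain, breast, prostate) run to the NCI standard protocol. Single high dose of 10⁻⁵ M, read as growth percent. Mean graph midpoint is the arithmetic mean over all lines tested.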

[37] = system: SK-OV-3; test: Growth inhibition of human SKOV3 cells by NCI standard protocol based method; format: functional; procedure, shortened: as §2
[38] = Growth inhibition of human RXF393 cells by NCI standard protocol based method; format: functional; settings: RXF 393; procedure, shortened: as §1
[39] = system: K562; test: Growth inhibition of human K562 cells incubated for 24 hrs by trypan blue dye exclusion assay; format: functional, cell-based; settings: K562, 24 h
Procedure, shortened: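 K562 cells, about 2 × 10⁵ cells/mL, precultured 24 h, then exposed 24 h to a range of compound concentrations. Viable cells counted by hemocytometer with trypan blue exclusion to derive IC₅₀.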

[40] = system: A498; test: Growth inhibition of human A498 cells by NCI standard protocol based method; format: functional; procedure, shortened: as §1
[41] = system: MDA-MB-231; test: Growth inhibition of human MDA-MB-231 cells by NCI standard protocol based method; format: functional; procedure, shortened: as §1

**Q.** Which results are given for COc1cc(NC(=O)COc2ccccc2)c(C(N)=O)cc1OC?
**A.** GI50 [1]: 917 nM; GI50 [2]: 4000 nM; GI50 [3]: 3460 nM; IC50 [4]: 163000 nM; inhibition [5]: inactive; inhibition of growth at 10 µM [6]: 72.8%; GI50 [7]: 203 nM; GI50 [8]: 930 nM; GI50 [9]: 1320 nM; GI50 [10]: 614 nM; GI50 [11]: 5770 nM; GI50 [12]: 472 nM; GI50 [13]: 42800 nM; GI50 [14]: 563 nM; GI50 [15]: 2230 nM; GI50 [16]: 804 nM; GI50 [17]: 777 nM; GI50 [18]: 487 nM; GI50 [19]: 529 nM; GI50 [20]: 661 nM; GI50 [21]: 3120 nM; GI50 [22]: 443 nM; GI50 [23]: 3310 nM; GI50 [24]: 8120 nM; GI50 [25]: 646 nM; GI50 [26]: 410 nM; GI50 [27]: 24200 nM; GI50 [28]: 771 nM; GI50 [29]: 766 nM; Ratio IC50 [30]: 280.52; GI50 [31]: 15000 nM; GI50 [32]: 453 nM; GI50 [33]: 2910 nM; GI50 [34]: 547 nM; GI50 [35]: 620 nM; Activity [36]: 27.38%; GI50 [37]: 3580 nM; GI50 [38]: 1690 nM; IC50 [39]: 580 nM; GI50 [40]: 2770 nM; GI50 [41]: 2390 nM
